Results reported in ChEMBL document CHEMBL4138201, “Synthesis and biological evaluation of sulfur-containing shikonin oxime derivatives as potential antineoplastic agents” (Eur J Med Chem, 2018).

Test system: MGC-803
Experiment: Cytotoxicity against human MGC803 cells after 48 hrs by MTT assay
Assay type: functional, cell-based
Details: MGC-803, 48 h
How it was run: (§1)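 MTT colorimetric assay. Shikonin and 5-fluorouracil served as reference agents. IC₅₀ obtained by linear regression of each compound's concentration–response curve.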

Compound	IC50
COc1cc(C(CC=C(C)C)SC(=O)c2ccc(C)cc2)c(OC)c2c1/C(=N/O)C=C/C2=N\O (stereo not given)	0.92 µM
COc1cc(C(CC=C(C)C)SC(=O)c2cccnc2)c(OC)c2c1/C(=N/O)C=C/C2=N\O (stereo not given)	7.56 µM
COc1cc([C@H](CC=C(C)C)SCCC(C)C)c(OC)c2c1/C(=N/O)C=C/C2=N\O	3.12 µM
COc1cc(C(CC=C(C)C)SC(=O)c2ccc(C(F)(F)F)cc2)c(OC)c2c1/C(=N/O)C=C/C2=N\O (stereo not given)	5.97 µM
CCCCCCSC(CC=C(C)C)c1cc(OC)c2c(c1OC)/C(=N/O)C=C/C2=N\O (stereo not given)	6.73 µM
COc1cc(C(CC=C(C)C)SC(=O)CC(C)C)c(OC)c2c1/C(=N/O)C=C/C2=N\O (stereo not given)	1.49 µM
COc1cc(C(=O)S[C@@H](CC=C(C)C)c2cc(OC)c3c(c2OC)/C(=N/O)C=C/C3=N\O)cc(OC)c1OC	0.97 µM
COc1cc(C(CC=C(C)C)SCC=C(C)C)c(OC)c2c1/C(=N/O)C=C/C2=N\O (stereo not given)	7.05 µM
COc1cc(C(=O)S[C@H](CC=C(C)C)c2cc(OC)c3c(c2OC)/C(=N/O)C=C/C3=N\O)cc(OC)c1OC	1.18 µM
COc1cc(C(CC=C(C)C)SC/C=C(\C)CC/C=C(\C)CCC=C(C)C)c(OC)c2c1/C(=N/O)C=C/C2=N\O (stereo not given)	9.98 µM
CCCCCC(=O)SC(CC=C(C)C)c1cc(OC)c2c(c1OC)/C(=N/O)C=C/C2=N\O (stereo not given)	16.9 µM

Test system: Bel-7402
Experiment: Cytotoxicity against human Bel7402 cells after 48 hrs by MTT assay
Assay type: functional, cell-based
Details: Bel-7402, 48 h
How it was run: as §1

Compound	IC50
COc1cc(C(CC=C(C)C)SC(=O)c2ccc(C)cc2)c(OC)c2c1/C(=N/O)C=C/C2=N\O (stereo not given)	0.72 µM
COc1cc(C(CC=C(C)C)SC(=O)c2cccnc2)c(OC)c2c1/C(=N/O)C=C/C2=N\O (stereo not given)	10.2 µM
COc1cc([C@H](CC=C(C)C)SCCC(C)C)c(OC)c2c1/C(=N/O)C=C/C2=N\O	4.85 µM
COc1cc(C(CC=C(C)C)SC(=O)c2ccc(C(F)(F)F)cc2)c(OC)c2c1/C(=N/O)C=C/C2=N\O (stereo not given)	7.12 µM
CCCCCCSC(CC=C(C)C)c1cc(OC)c2c(c1OC)/C(=N/O)C=C/C2=N\O (stereo not given)	11.7 µM
COc1cc(C(CC=C(C)C)SC(=O)CC(C)C)c(OC)c2c1/C(=N/O)C=C/C2=N\O (stereo not given)	1.65 µM
COc1cc(C(=O)S[C@@H](CC=C(C)C)c2cc(OC)c3c(c2OC)/C(=N/O)C=C/C3=N\O)cc(OC)c1OC	0.63 µM
COc1cc(C(CC=C(C)C)SCC=C(C)C)c(OC)c2c1/C(=N/O)C=C/C2=N\O (stereo not given)	12.6 µM
COc1cc(C(=O)S[C@H](CC=C(C)C)c2cc(OC)c3c(c2OC)/C(=N/O)C=C/C3=N\O)cc(OC)c1OC	0.97 µM
COc1cc(C(CC=C(C)C)SC/C=C(\C)CC/C=C(\C)CCC=C(C)C)c(OC)c2c1/C(=N/O)C=C/C2=N\O (stereo not given)	14.7 µM
CCCCCC(=O)SC(CC=C(C)C)c1cc(OC)c2c(c1OC)/C(=N/O)C=C/C2=N\O (stereo not given)	22.4 µM

Test system: not listed separately
Experiment: Cytotoxicity against human HSF cells after 48 hrs by MTT assay
Assay type: cell-based
Details: not given
How it was run: as §1

Compound	IC50
COc1cc(C(CC=C(C)C)SC(=O)c2ccc(C)cc2)c(OC)c2c1/C(=N/O)C=C/C2=N\O (stereo not given)	> 50 µM
COc1cc(C(CC=C(C)C)SC(=O)c2cccnc2)c(OC)c2c1/C(=N/O)C=C/C2=N\O (stereo not given)	> 50 µM
COc1cc([C@H](CC=C(C)C)SCCC(C)C)c(OC)c2c1/C(=N/O)C=C/C2=N\O	> 50 µM
COc1cc(C(CC=C(C)C)SC(=O)c2ccc(C(F)(F)F)cc2)c(OC)c2c1/C(=N/O)C=C/C2=N\O (stereo not given)	> 50 µM
CCCCCCSC(CC=C(C)C)c1cc(OC)c2c(c1OC)/C(=N/O)C=C/C2=N\O (stereo not given)	> 50 µM
COc1cc(C(CC=C(C)C)SC(=O)CC(C)C)c(OC)c2c1/C(=N/O)C=C/C2=N\O (stereo not given)	> 50 µM
COc1cc(C(=O)S[C@@H](CC=C(C)C)c2cc(OC)c3c(c2OC)/C(=N/O)C=C/C3=N\O)cc(OC)c1OC	> 50 µM
COc1cc(C(CC=C(C)C)SCC=C(C)C)c(OC)c2c1/C(=N/O)C=C/C2=N\O (stereo not given)	> 50 µM
COc1cc(C(=O)S[C@H](CC=C(C)C)c2cc(OC)c3c(c2OC)/C(=N/O)C=C/C3=N\O)cc(OC)c1OC	> 50 µM
COc1cc(C(CC=C(C)C)SC/C=C(\C)CC/C=C(\C)CCC=C(C)C)c(OC)c2c1/C(=N/O)C=C/C2=N\O (stereo not given)	> 50 µM
CCCCCC(=O)SC(CC=C(C)C)c1cc(OC)c2c(c1OC)/C(=N/O)C=C/C2=N\O (stereo not given)	> 50 µM

Test system: HCT-15
Experiment: Cytotoxicity against human HCT15 cells after 48 hrs by MTT assay
Assay type: functional, cell-based
Details: HCT-15, 48 h
How it was run: as §1

Compound	IC50
COc1cc(C(CC=C(C)C)SC(=O)c2ccc(C)cc2)c(OC)c2c1/C(=N/O)C=C/C2=N\O (stereo not given)	0.47 µM
COc1cc(C(CC=C(C)C)SC(=O)c2cccnc2)c(OC)c2c1/C(=N/O)C=C/C2=N\O (stereo not given)	3.45 µM
COc1cc([C@H](CC=C(C)C)SCCC(C)C)c(OC)c2c1/C(=N/O)C=C/C2=N\O	0.92 µM
COc1cc(C(CC=C(C)C)SC(=O)c2ccc(C(F)(F)F)cc2)c(OC)c2c1/C(=N/O)C=C/C2=N\O (stereo not given)	2.75 µM
CCCCCCSC(CC=C(C)C)c1cc(OC)c2c(c1OC)/C(=N/O)C=C/C2=N\O (stereo not given)	3.46 µM
COc1cc(C(CC=C(C)C)SC(=O)CC(C)C)c(OC)c2c1/C(=N/O)C=C/C2=N\O (stereo not given)	0.59 µM
COc1cc(C(=O)S[C@@H](CC=C(C)C)c2cc(OC)c3c(c2OC)/C(=N/O)C=C/C3=N\O)cc(OC)c1OC	0.34 µM
COc1cc(C(CC=C(C)C)SCC=C(C)C)c(OC)c2c1/C(=N/O)C=C/C2=N\O (stereo not given)	3.8 µM
COc1cc(C(=O)S[C@H](CC=C(C)C)c2cc(OC)c3c(c2OC)/C(=N/O)C=C/C3=N\O)cc(OC)c1OC	0.57 µM
COc1cc(C(CC=C(C)C)SC/C=C(\C)CC/C=C(\C)CCC=C(C)C)c(OC)c2c1/C(=N/O)C=C/C2=N\O (stereo not given)	5.96 µM
CCCCCC(=O)SC(CC=C(C)C)c1cc(OC)c2c(c1OC)/C(=N/O)C=C/C2=N\O (stereo not given)	7.21 µM

Test system: MCF7
Experiment: Cytotoxicity against human MCF7 cells after 48 hrs by MTT assay
Assay type: functional, cell-based
Details: MCF7, 48 h
How it was run: as §1

Compound	IC50
COc1cc(C(CC=C(C)C)SC(=O)c2ccc(C)cc2)c(OC)c2c1/C(=N/O)C=C/C2=N\O (stereo not given)	15.8 µM
COc1cc(C(CC=C(C)C)SC(=O)c2cccnc2)c(OC)c2c1/C(=N/O)C=C/C2=N\O (stereo not given)	37.5 µM
COc1cc([C@H](CC=C(C)C)SCCC(C)C)c(OC)c2c1/C(=N/O)C=C/C2=N\O	26.3 µM
COc1cc(C(CC=C(C)C)SC(=O)c2ccc(C(F)(F)F)cc2)c(OC)c2c1/C(=N/O)C=C/C2=N\O (stereo not given)	30.5 µM
CCCCCCSC(CC=C(C)C)c1cc(OC)c2c(c1OC)/C(=N/O)C=C/C2=N\O (stereo not given)	34.6 µM
COc1cc(C(CC=C(C)C)SC(=O)CC(C)C)c(OC)c2c1/C(=N/O)C=C/C2=N\O (stereo not given)	16.3 µM
COc1cc(C(=O)S[C@@H](CC=C(C)C)c2cc(OC)c3c(c2OC)/C(=N/O)C=C/C3=N\O)cc(OC)c1OC	11.8 µM
COc1cc(C(CC=C(C)C)SCC=C(C)C)c(OC)c2c1/C(=N/O)C=C/C2=N\O (stereo not given)	33.7 µM
COc1cc(C(=O)S[C@H](CC=C(C)C)c2cc(OC)c3c(c2OC)/C(=N/O)C=C/C3=N\O)cc(OC)c1OC	12.8 µM
COc1cc(C(CC=C(C)C)SC/C=C(\C)CC/C=C(\C)CCC=C(C)C)c(OC)c2c1/C(=N/O)C=C/C2=N\O (stereo not given)	37.4 µM
CCCCCC(=O)SC(CC=C(C)C)c1cc(OC)c2c(c1OC)/C(=N/O)C=C/C2=N\O (stereo not given)	45.7 µM
